# Measurements: ChEMBL document CHEMBL4270612, “Discovery of dual GyrB/ParE inhibitors active against Gram-negative bacteria” (Eur J Med Chem, 2018)
# Experiments:
# DNA gyrase subunit B = DNA gyrase subunit B (Escherichia coli, UniProt P0AES6); assay: Inhibition of Escherichia coli GyrB (1 to 220 residues) expressed in Escherichia coli BL21(DE3)
# [1] = molecular target: DNA topoisomerase 4 subunit B (Escherichia coli K-12, UniProt P20083); assay: Inhibition of Escherichia coli ParE
# Pseudomonas aeruginosa [2] = assay: Antibacterial activity against Pseudomonas aeruginosa harboring MexABCDXY deletion mutant after 24 hrs by broth microdilution method; assay type: functional
# Method in brief: (§1)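 Broth microdilution per CLSI. Bacterial suspensions adjusted to 1×10^6 CFU/mL in cation-adjusted Mueller–Hinton broth, mixed 1:1 with 2-fold serial compound dilutions (final DMSO 2.5% v/v). Incubation 35 °C, 140 rpm, 24 h.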
# Escherichia coli [3] = assay: Antibacterial activity against Escherichia coli after 24 hrs by broth microdilution method; assay type: functional
# Method in brief: (§2)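 Broth microdilution per CLSI. Bacterial suspension adjusted to 1×10^6 CFU/mL in cation-adjusted Mueller–Hinton broth and mixed 1:1 with 2-fold serial compound dilutions. Final DMSO 2.5% v/v. Plates incubated at 35 °C with shaking at 140 rpm for 24 h.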
# Escherichia coli [4] = assay: Antibacterial activity against tolC deficient Escherichia coli after 24 hrs by broth microdilution method; assay type: functional
# Method in brief: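 Broth microdilution per CLSI guidelines. Inoculum adjusted to 1×10^6 CFU/mL in cation-adjusted Mueller–Hinton broth, added 1:1 to 2-fold serial compound dilutions; final DMSO 2.5% v/v. Plates incubated 35 °C, 140 rpm, 24 h.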
# Acinetobacter baumannii [5] = assay: (§3) Antibacterial activity against Acinetobacter baumannii ARC3495 after 24 hrs by broth microdilution method; assay type: functional; details: ARC3495, 24 h; method in brief: as §2
# Klebsiella pneumoniae = assay: Antibacterial activity against Klebsiella pneumoniae ARC1865 after 24 hrs by broth microdilution method; assay type: functional; details: ARC1865, 24 h; method in brief: as §2
# Haemophilus influenzae = assay: Antibacterial activity against Haemophilus influenzae ATCC 49247 after 24 hrs by broth microdilution method; assay type: functional; details: ATCC 49247, 24 h; method in brief: as §2
# Enterobacter cloacae = assay: Antibacterial activity against Enterobacter cloacae ARC3528 after 24 hrs by broth microdilution method; assay type: functional; details: ARC3528, 24 h; method in brief: as §2
# Staphylococcus aureus [6] = assay: Antibacterial activity against methicillin-resistant Staphylococcus aureus FQ-R after 24 hrs by broth microdilution method; assay type: functional; method in brief: as §1
# Staphylococcus aureus [7] = assay: Antibacterial activity against methicillin-resistant Staphylococcus aureus USA100 after 24 hrs by broth microdilution method; assay type: functional; details: USA100, 24 h; method in brief: as §1
# Streptococcus pyogenes = assay: Antibacterial activity against Streptococcus pyogenes ARC838 after 24 hrs by broth microdilution method; assay type: functional; details: ARC838, 24 h
# Method in brief: (§4)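 Broth microdilution per CLSI. Bacterial suspension adjusted to 1×10^6 CFU/mL in cation-adjusted Mueller–Hinton broth and mixed 1:1 with 2-fold serial compound dilutions. Plates incubated at 35 °C with shaking at 140 rpm for 24 h.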
# Candida albicans = assay: Antifungal activity against Candida albicans ATCC 90028 after 24 hrs by broth microdilution method; assay type: functional; details: ATCC 90028, 24 h
# Pseudomonas aeruginosa [8] = assay: Antibacterial activity against Pseudomonas aeruginosa ARC3502 after 24 hrs by broth microdilution method; assay type: functional; details: ARC3502, 24 h; method in brief: as §4
# Pseudomonas aeruginosa [9] = assay: Antibacterial activity against Pseudomonas aeruginosa ARC003 after 24 hrs by broth microdilution method; assay type: functional; details: ARC003, 24 h; method in brief: as §2
# Pseudomonas aeruginosa [10] = assay: Antibacterial activity against Pseudomonas aeruginosa ARC3504 after 24 hrs by broth microdilution method; assay type: functional; details: ARC3504, 24 h; method in brief: as §2
# Pseudomonas aeruginosa [11] = assay: Antibacterial activity against Pseudomonas aeruginosa ARC3505 after 24 hrs by broth microdilution method; assay type: functional; details: ARC3505, 24 h; method in brief: as §2
# Pseudomonas aeruginosa [12] = assay: Antibacterial activity against Pseudomonas aeruginosa ARC3506 after 24 hrs by broth microdilution method; assay type: functional; details: ARC3506, 24 h; method in brief: as §2
# Pseudomonas aeruginosa [13] = assay: Antibacterial activity against Pseudomonas aeruginosa ARC3509 after 24 hrs by broth microdilution method; assay type: functional; details: ARC3509, 24 h; method in brief: as §2
# Pseudomonas aeruginosa [14] = assay: Antibacterial activity against Pseudomonas aeruginosa ARC3511 after 24 hrs by broth microdilution method; assay type: functional; details: ARC3511, 24 h; method in brief: as §4
# Pseudomonas aeruginosa [15] = assay: Antibacterial activity against Pseudomonas aeruginosa ARC3514 after 24 hrs by broth microdilution method; assay type: functional; details: ARC3514, 24 h; method in brief: as §4
# Pseudomonas aeruginosa [16] = assay: Antibacterial activity against Pseudomonas aeruginosa ARC3606 after 24 hrs by broth microdilution method; assay type: functional; details: ARC3606, 24 h; method in brief: as §2
# Pseudomonas aeruginosa [17] = assay: Antibacterial activity against Pseudomonas aeruginosa ARC3611 after 24 hrs by broth microdilution method; assay type: functional; details: ARC3611, 24 h; method in brief: as §2
# Pseudomonas aeruginosa [18] = assay: Antibacterial activity against Pseudomonas aeruginosa ARC3612 after 24 hrs by broth microdilution method; assay type: functional; details: ARC3612, 24 h; method in brief: as §2
# Pseudomonas aeruginosa [19] = assay: Antibacterial activity against Pseudomonas aeruginosa ARC3727 after 24 hrs by broth microdilution method; assay type: functional; details: ARC3727, 24 h; method in brief: as §4
# Pseudomonas aeruginosa [20] = assay: Antibacterial activity against Pseudomonas aeruginosa ARC3729 after 24 hrs by broth microdilution method; assay type: functional; details: ARC3729, 24 h; method in brief: as §2
# Pseudomonas aeruginosa [21] = assay: Antibacterial activity against Pseudomonas aeruginosa ARC3756 after 24 hrs by broth microdilution method; assay type: functional; details: ARC3756, 24 h; method in brief: as §4
# Pseudomonas aeruginosa [22] = assay: Antibacterial activity against Pseudomonas aeruginosa ARC3916 after 24 hrs by broth microdilution method; assay type: functional; details: ARC3916, 24 h; method in brief: as §2
# Pseudomonas aeruginosa [23] = assay: Antibacterial activity against Pseudomonas aeruginosa ARC4060 after 24 hrs by broth microdilution method; assay type: functional; details: ARC4060, 24 h; method in brief: as §2
# Pseudomonas aeruginosa [24] = assay: Antibacterial activity against Pseudomonas aeruginosa ARC4068 after 24 hrs by broth microdilution method; assay type: functional; details: ARC4068, 24 h; method in brief: as §4
# Acinetobacter baumannii [25] = assay: Antibacterial activity against Acinetobacter baumannii ARC2674 after 24 hrs by broth microdilution method; assay type: functional; details: ARC2674, 24 h; method in brief: as §2
# Acinetobacter baumannii [26] = assay: Antibacterial activity against Acinetobacter baumannii ARC2779 after 24 hrs by broth microdilution method; assay type: functional; details: ARC2779, 24 h; method in brief: as §2
# Acinetobacter baumannii [27] = assay: Antibacterial activity against Acinetobacter baumannii ARC2780 after 24 hrs by broth microdilution method; assay type: functional; details: ARC2780, 24 h; method in brief: as §4
# Acinetobacter baumannii [28] = assay: Antibacterial activity against Acinetobacter baumannii ARC2782 after 24 hrs by broth microdilution method; assay type: functional; details: ARC2782, 24 h; method in brief: as §2
# Acinetobacter baumannii [29] = assay: Antibacterial activity against Acinetobacter baumannii ARC3485 after 24 hrs by broth microdilution method; assay type: functional; details: ARC3485, 24 h; method in brief: as §2
# Acinetobacter baumannii [30] = assay: Antibacterial activity against Acinetobacter baumannii ARC3486 after 24 hrs by broth microdilution method; assay type: functional; details: ARC3486, 24 h; method in brief: as §2
# Acinetobacter baumannii [31] = assay: Antibacterial activity against Acinetobacter baumannii ARC3492 after 24 hrs by broth microdilution method; assay type: functional; details: ARC3492, 24 h; method in brief: as §4
# Acinetobacter baumannii [32] = assay: as §3; assay type: functional; details: ARC3495, 24 h; method in brief: as §2; remark: listed apart in the source
# Acinetobacter baumannii [33] = assay: Antibacterial activity against Acinetobacter baumannii ARC3513 after 24 hrs by broth microdilution method; assay type: functional; details: ARC3513, 24 h; method in brief: as §2
# Acinetobacter baumannii [34] = assay: Antibacterial activity against Acinetobacter baumannii ARC3515 after 24 hrs by broth microdilution method; assay type: functional; details: ARC3515, 24 h; method in brief: as §2
# Acinetobacter baumannii [35] = assay: Antibacterial activity against Acinetobacter baumannii ARC3658 after 24 hrs by broth microdilution method; assay type: functional; details: ARC3658, 24 h; method in brief: as §2
# Acinetobacter baumannii [36] = assay: Antibacterial activity against Acinetobacter baumannii ARC3659 after 24 hrs by broth microdilution method; assay type: functional; details: ARC3659, 24 h; method in brief: as §2
# [37] = Thermodynamic solubility of the compound at pH 7.4; assay type: physicochemical; details: buffer
# DNA topoisomerase 4 subunit B, sequence (P20083 whole entry): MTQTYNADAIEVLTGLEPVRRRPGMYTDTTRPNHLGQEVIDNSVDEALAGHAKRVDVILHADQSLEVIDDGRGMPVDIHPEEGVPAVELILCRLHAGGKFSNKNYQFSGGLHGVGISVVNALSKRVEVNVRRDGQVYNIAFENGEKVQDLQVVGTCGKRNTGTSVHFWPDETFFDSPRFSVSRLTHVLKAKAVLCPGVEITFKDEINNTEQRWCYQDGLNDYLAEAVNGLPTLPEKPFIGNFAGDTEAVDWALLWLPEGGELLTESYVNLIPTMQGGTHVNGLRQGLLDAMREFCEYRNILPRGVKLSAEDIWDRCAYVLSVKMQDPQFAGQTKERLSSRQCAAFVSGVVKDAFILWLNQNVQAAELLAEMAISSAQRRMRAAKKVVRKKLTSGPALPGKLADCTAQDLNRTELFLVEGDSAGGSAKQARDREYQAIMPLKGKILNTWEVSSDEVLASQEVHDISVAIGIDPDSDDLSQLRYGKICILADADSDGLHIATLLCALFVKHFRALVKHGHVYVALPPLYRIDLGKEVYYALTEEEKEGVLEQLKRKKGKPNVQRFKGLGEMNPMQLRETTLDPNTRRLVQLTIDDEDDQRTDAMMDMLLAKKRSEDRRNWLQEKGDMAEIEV
smiles,measurement,setting,value
CCNC(=O)Nc1cc(-c2nc(C(F)(F)F)cs2)c(-c2cc(-c3n[nH]c(=O)o3)cnc2N2C3CCC2CN(C)C3)cn1,IC50,DNA gyrase subunit B,6 nM
same,IC50,[1],4 nM
same,MIC,Pseudomonas aeruginosa [2],0.3 µg/mL
same,MIC,Escherichia coli [3],1.2 µg/mL
same,MIC,Escherichia coli [4],0.12 µg/mL
same,MIC,Acinetobacter baumannii [5],0.5 µg/mL
same,MIC,Klebsiella pneumoniae,32 µg/mL
same,MIC,Haemophilus influenzae,< 0.06 µg/mL
same,MIC,Enterobacter cloacae,32 µg/mL
same,MIC,Staphylococcus aureus [6],< 0.06 µg/mL
same,MIC,Staphylococcus aureus [7],< 0.06 µg/mL
same,MIC,Streptococcus pyogenes,< 0.06 µg/mL
same,MIC,Candida albicans,> 64 µg/mL
same,MIC,Pseudomonas aeruginosa [8],8 µg/mL
same,MIC,Pseudomonas aeruginosa [9],2 µg/mL
same,MIC,Pseudomonas aeruginosa [10],8 µg/mL
same,MIC,Pseudomonas aeruginosa [11],8 µg/mL
same,MIC,Pseudomonas aeruginosa [12],4 µg/mL
same,MIC,Pseudomonas aeruginosa [13],8 µg/mL
same,MIC,Pseudomonas aeruginosa [14],2 µg/mL
same,MIC,Pseudomonas aeruginosa [15],4 µg/mL
same,MIC,Pseudomonas aeruginosa [16],8 µg/mL
same,MIC,Pseudomonas aeruginosa [17],4 µg/mL
same,MIC,Pseudomonas aeruginosa [18],8 µg/mL
same,MIC,Pseudomonas aeruginosa [19],4 µg/mL
same,MIC,Pseudomonas aeruginosa [20],4 µg/mL
same,MIC,Pseudomonas aeruginosa [21],8 µg/mL
same,MIC,Pseudomonas aeruginosa [22],4 µg/mL
same,MIC,Pseudomonas aeruginosa [23],8 µg/mL
same,MIC,Pseudomonas aeruginosa [24],8 µg/mL
same,MIC,Acinetobacter baumannii [25],4 µg/mL
same,MIC,Acinetobacter baumannii [26],1 µg/mL
same,MIC,Acinetobacter baumannii [27],0.5 µg/mL
same,MIC,Acinetobacter baumannii [28],1 µg/mL
same,MIC,Acinetobacter baumannii [29],2 µg/mL
same,MIC,Acinetobacter baumannii [30],2 µg/mL
same,MIC,Acinetobacter baumannii [31],1 µg/mL
same,MIC,Acinetobacter baumannii [32],0.5 µg/mL
same,MIC,Acinetobacter baumannii [33],4 µg/mL
same,MIC,Acinetobacter baumannii [34],1 µg/mL
same,MIC,Acinetobacter baumannii [35],1 µg/mL
same,MIC,Acinetobacter baumannii [36],1 µg/mL
same,solubility thermodynamic,[37]; read-out: Therm_solubility,1490 µM
CCNC(=O)Nc1cc(-c2nc(C(F)(F)F)cs2)c(-c2cc3ncccc3nc2N2C3CCC2CN(C)C3)cn1,IC50,DNA gyrase subunit B,7 nM
same,IC50,[1],14 nM
same,MIC,Pseudomonas aeruginosa [2],0.56 µg/mL
same,MIC,Escherichia coli [3],2.27 µg/mL
same,MIC,Escherichia coli [4],0.14 µg/mL
same,MIC,Acinetobacter baumannii [5],2 µg/mL
same,MIC,Klebsiella pneumoniae,64 µg/mL
same,MIC,Haemophilus influenzae,0.25 µg/mL
same,MIC,Enterobacter cloacae,> 64 µg/mL
same,MIC,Staphylococcus aureus [6],< 0.06 µg/mL
same,MIC,Staphylococcus aureus [7],< 0.06 µg/mL
same,MIC,Streptococcus pyogenes,< 0.06 µg/mL
same,MIC,Candida albicans,> 64 µg/mL
same,MIC,Pseudomonas aeruginosa [8],16 µg/mL
same,MIC,Pseudomonas aeruginosa [9],4 µg/mL
same,MIC,Pseudomonas aeruginosa [10],32 µg/mL
same,MIC,Pseudomonas aeruginosa [11],32 µg/mL
same,MIC,Pseudomonas aeruginosa [12],16 µg/mL
same,MIC,Pseudomonas aeruginosa [13],16 µg/mL
same,MIC,Pseudomonas aeruginosa [14],8 µg/mL
same,MIC,Pseudomonas aeruginosa [15],8 µg/mL
same,MIC,Pseudomonas aeruginosa [16],32 µg/mL
same,MIC,Pseudomonas aeruginosa [17],8 µg/mL
same,MIC,Pseudomonas aeruginosa [18],32 µg/mL
same,MIC,Pseudomonas aeruginosa [19],32 µg/mL
same,MIC,Pseudomonas aeruginosa [20],8 µg/mL
same,MIC,Pseudomonas aeruginosa [21],16 µg/mL
same,MIC,Pseudomonas aeruginosa [22],16 µg/mL
same,MIC,Pseudomonas aeruginosa [23],16 µg/mL
same,MIC,Pseudomonas aeruginosa [24],16 µg/mL
same,MIC,Acinetobacter baumannii [25],4 µg/mL
same,MIC,Acinetobacter baumannii [26],2 µg/mL
same,MIC,Acinetobacter baumannii [27],0.5 µg/mL
same,MIC,Acinetobacter baumannii [28],2 µg/mL
same,MIC,Acinetobacter baumannii [29],2 µg/mL
same,MIC,Acinetobacter baumannii [30],2 µg/mL
same,MIC,Acinetobacter baumannii [31],2 µg/mL
same,MIC,Acinetobacter baumannii [32],2 µg/mL
same,MIC,Acinetobacter baumannii [33],8 µg/mL
same,MIC,Acinetobacter baumannii [34],4 µg/mL
same,MIC,Acinetobacter baumannii [35],2 µg/mL
same,MIC,Acinetobacter baumannii [36],2 µg/mL
same,Therm_solubility,[37]; BLD = below limit of detection,Bld
